Test results: PubChem BioAssay AID720508 (The Scripps Research Institute Molecular Screening Center, 2013)
In all, about 370,000 compounds went through this assay and about 500 (0.14%) were called active. This is one part of a sample in which actives are shown more often than they occur.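 The calls were made as follows: active = inhibition above the mean of compounds falling within the control limits plus 3 SD of them (cut at about 14% in these data); inactive = the rest.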

What follows are molecules tested against Fibrinogen beta chain (Homo sapiens) (UniProt P02675) (assay: inhibitors of Tn7 peptide binding to fibrin DD(E), primary screen, biochemical, fluorescence polarization, human fibrin, Tn7 probe (AID 720508;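 also: 0% = plate median of compound wells and 100% = 10 µM Aha-Tn7 peptide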)). Details: FP displacement of FITC-Tn7 peptide from fibrin DD(E); at 8.3 µM; stronger effect = higher value; 0% = median of compound wells per plate.
Summary of the method: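 Test system – human fibrin DD(E) · Times – 10 min preincubation, 3 h with tracer, room temperature · Detection – fluorescence polarization of the labelled Tn7 tracer · Measure – percent inhibition normalized to high-control wells · Benchmarks – high control wells with 10 µM unlabelled Aha-Tn7 peptide (full inhibition) · Repeats – singlicate testing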

Sequence of Fibrinogen beta chain (Homo sapiens) (P02675 whole entry, looked up): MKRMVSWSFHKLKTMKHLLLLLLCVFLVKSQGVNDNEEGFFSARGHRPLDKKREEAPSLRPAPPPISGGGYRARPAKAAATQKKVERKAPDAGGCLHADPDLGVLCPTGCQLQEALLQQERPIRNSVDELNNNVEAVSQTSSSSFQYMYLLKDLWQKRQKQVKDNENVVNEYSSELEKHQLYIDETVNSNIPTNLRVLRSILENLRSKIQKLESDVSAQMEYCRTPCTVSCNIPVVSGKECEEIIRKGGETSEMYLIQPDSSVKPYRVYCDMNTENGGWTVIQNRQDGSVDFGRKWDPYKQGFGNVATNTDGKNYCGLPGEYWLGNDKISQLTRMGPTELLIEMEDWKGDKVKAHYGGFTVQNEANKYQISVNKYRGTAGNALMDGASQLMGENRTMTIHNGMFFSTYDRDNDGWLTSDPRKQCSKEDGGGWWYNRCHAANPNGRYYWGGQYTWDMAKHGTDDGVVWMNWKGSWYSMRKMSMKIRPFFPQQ

inhibition, inactive:
O=C(Cn1cnc2ccccc2c1=O)Nc1cccc(S(=O)(=O)N2CCCCC2)c1 -0.43%, CC(C)[C@@H](C(=O)OCC(=O)c1ccc2c(c1)NC(=O)CO2)N1C(=O)c2ccccc2C1=O -6.7%, COC(=O)CSc1snnc1-c1ccc(Cl)c(Cl)c1 -4.58%, COCc1cc(=O)n2[nH]c(C)c(-c3ccccc3)c2n1 -2.38%, CC(C)(C)c1ccccc1NC(=O)CN1C(=O)NC2(CCCC2)C1=O -0.76%, CCc1nn(-c2cc(Oc3cccc4ccccc34)nc(-c3ccccc3)n2)c(N)c1C#N 4.4%, CCn1c(C)nc2c1C(=O)c1ccccc1C2=O -6.92%, CCCNC(=O)C(=O)Nc1cc2c3c(c1)CCC(=O)N3CCC2 0.54%, COc1ccc(S(=O)(=O)N2CCOCC2)cc1NC(=O)CSc1nnc(NC2CC2)s1 -0.34%, Cc1cc(NC(=O)C(C)SCC(=O)Nc2cccc(S(=O)(=O)N3CCCCCC3)c2)no1 (centres undefined) 6.6%, COc1ccc(NC2CC(=O)N(C)C2=O)cc1 (centres undefined) 0.3%, O=C1C(=O)N(CCCN2CCOCC2)C(c2ccc([N+](=O)[O-])cc2)/C1=C(\O)c1ccc2c(c1)OCCO2 (centres undefined) -0.14%, COc1cccc(N2CC(NS(=O)(=O)c3ccc(Cl)cc3)CC2=O)c1 (centres undefined) -2.23%, CCCC1CCC2(CCCN2CCOC(=O)NCc2ccccc2)CC1 (centres undefined) 2.73%, N#Cc1cccc(CSc2ncnc(N)n2)c1 -4.53%, CC12CCC(C(=O)N(CCC#N)CCC#N)(CC1=O)C2(C)C (centres undefined) 1.78%, COc1cc(OC)cc(C(=O)NNC(=O)CNC(=O)c2ccc(Br)o2)c1 3.03%, CC[C@@H]1CCCCc2ccccc2[C@@H](C(=O)C[C@H](O)CC(C)=O)OC1=O 1.6%, O=C(COC(=O)c1ccc(O)cc1)Nc1nccs1 6.41%, O=C(COC(=O)c1cc([N+](=O)[O-])ccc1NCc1ccccc1)NC1CCCCC1 -0.23%, NC1=NC(=O)C(Cc2cccc(Cl)c2)S1 (centres undefined) 2.82%, NNC(=O)CNC(c1ccccc1)c1cc(Cl)ccc1NC(=O)c1ccccc1 (centres undefined) 2.82%, CCCc1nc2c3ccccc3ccn2c1Cc1ccccc1C(F)(F)F 6.59%, O=C(CCN1C(=O)c2ccncc2C1=O)Nc1cc(F)ccc1F 6.34%, Cc1cccc(NC(=O)c2ccc(S(=O)(=O)N(C)CC3CCCO3)cc2)c1C (centres undefined) -10%, O=C(NCc1ccco1)C1CCCN1S(=O)(=O)c1ccccc1C(F)(F)F (centres undefined) -1.12%, CC(=O)c1ccc(NC(=O)CCNS(=O)(=O)c2cc(Br)cnc2N)cc1 1.85%, COc1cc(OC)cc(C(=O)NCC(=O)OCc2csc(-c3ccccc3)n2)c1 1.99%, COc1ccc(-n2c(SCC(=O)Nc3ccccc3-c3ccccc3)nnc2-c2cccnc2)cc1 6.88%, Oc1ccccc1-c1cc(-c2ccc(Cl)cc2)n[nH]1 -0.94%, Nc1ccc2nc3c(=O)[nH]c(=S)[nH]c3nc2c1 7.86%, CC(C)CCN1CCN=C1N(C)C -8.21%, COc1cc2c(cc1OC)CC1(CCCCC1)N=C2 3.18%, COc1ccc(NC(=O)CN(C)C(=O)c2cccc(S(=O)(=O)N3CCN(c4ccccc4)CC3)c2)cc1 -8.03%, COC(=O)[C@]12CCCCC=C1N(Cc1ccc(Cl)cc1Cl)C(=O)[C@H](CC(=O)NCc1cccc3ccccc13)C2 -3.23%, COc1cccc(N2CC(NC(=O)c3ccc4ccccc4c3)CC2=O)c1 (centres undefined) 6.86%, COc1ccc(C)cc1NC(=S)N1CCOCC1 -0.49%, CCCCNC(=O)C[C@@H]1C[C@@]2(C(=O)OCC)CCC=C2N(Cc2cccc3ccccc23)C1=O -3.28%, CCOC(=O)N1CCC(=NNC(N)=O)CC1 0.3%, CCO/N=C(/C)c1c(O)cc(-c2ccccc2)n(-c2ccccc2)c1=O 0.3%, CCC(=O)Nc1cccc(C2=NOC3(C2)C[C@@H](C(N)=O)N(C(=O)c2cc([N+](=O)[O-])cc([N+](=O)[O-])c2C)C3)c1 (some centres undefined) -4.25%, Cc1ccc(NS(=O)(=O)c2ccc3c(c2)NC(=O)CO3)cc1 2.86%, COC(=O)c1sccc1NC(=O)CSc1ccccc1NS(=O)(=O)c1cc(Cl)ccc1Cl 0.88%, CCNC(=O)c1cccc(NC(=O)C2CC(=O)N(CCc3ccccc3)C2)c1 (centres undefined) 8.78%, CC1CCCCC12NC(=O)N(CC(=O)OCc1c(F)cccc1Cl)C2=O (centres undefined) 5.49%, N#CCCN1CCN(S(=O)(=O)c2ccc(S(=O)(=O)N3CCCC3)cc2)CC1 3.06%, Cc1cc(Cl)ccc1C(=O)C1CCCN(C(=O)c2ccc3c(c2)OCO3)C1 (centres undefined) -13.3%, CC(Sc1ccc(S(=O)(=O)N2CCN(C)CC2)cn1)C(=O)NC1CCCC(C)C1C (centres undefined) 4.47%, Cc1cc(C(=O)COc2ccc(Br)cc2F)c(C)n1C1CC1 1.64%, CN(C(=O)C1CCN(c2ncnc3c2nc2n3CCCCC2)CC1)C1CCCCC1 -2.26%, COc1ccc(S(=O)(=O)N(C)CC(=O)N2CCCC2)cc1Cl -5.85%, C=CCn1c(COc2ccc(F)cc2)nnc1SCC(=O)Nc1cccc(S(N)(=O)=O)c1 2.08%, CCC(C)N1CC(=O)N2Cc3[nH]c4ccccc4c3C[C@H]2C1=O (some centres undefined) -0.72%, CCOC(=O)c1ccc(NC(=O)c2c(NCc3ccccc3)[nH]c(=O)[nH]c2=O)cc1 1.03%, Cc1ccc(NC(=O)CN(C)C(=O)c2ccc(Cl)c(S(=O)(=O)NCc3ccco3)c2)cc1 -3.83%, O=C(N=C1SC2CS(=O)(=O)CC2N1Cc1ccccc1)c1ccccc1 (centres undefined) 8.78%, CSCC[C@H](NC(=O)NCc1cccs1)C(=O)O 1.72%, Cn1c(=O)cc(OCCCC(=O)N2CCN(c3ccccn3)CC2)c2ccccc21 2.1%, C=CCn1c(SCC(=O)c2c(N)n(C)c(=O)n(C)c2=O)nc2sc(CC)cc2c1=O 3.02%, COC(=O)[C@]12CCCCC=C1N(Cc1ccco1)C(=O)[C@H](CC(=O)NCC1CCCCC1)C2 6.36%, Cc1ccc(-n2c(SCC(=O)Nc3cccc4ccccc34)nnc2-c2ccccn2)cc1 1.64%, COc1ccc(C(=O)OCC(=O)NCC2CCCO2)cc1[N+](=O)[O-] (centres undefined) 2.02%, COc1cccc(NC(=O)CN(C)CC(=O)c2c(N)n(Cc3ccccc3)c(=O)n(C)c2=O)c1 -1.38%, CC1CC1C(=O)OCC(=O)c1c(N)n(C)c(=O)n(C)c1=O (centres undefined) -2.99%, CCOC(=O)C1(S(=O)(=O)c2ccc(Cl)cc2)CCN(Cc2ccccc2)CC1 7.42%

inhibition, active:
COc1cccc(N2CC(NS(=O)(=O)c3cccs3)CC2=O)c1 (centres undefined) 15.4%, Cc1cc2nc3c(=O)[nH]c(=O)nc-3n(C[C@H](O)[C@H](O)[C@H](O)CO)c2cc1C 24.1%, O=C(Nc1ccon1)c1sc2ccccc2c1Cl 15.2%, COc1ccc(-c2nc(CCNC(=O)c3ccc(Br)o3)cs2)cc1 16.8%, CCOc1ccc(Nc2oc(Cc3ccccc3)nc2C#N)cc1 14.8%, Cn1c(CC(=O)NNC(=O)c2ccccc2F)nc2ccccc21 14.2%, Cc1nn(C)cc1N1C(=O)c2cccc3c(N)ccc(c23)C1=O 28.7%, COc1cc(C(=S)N2CCOCC2)ccc1O 14.7%, CC(C)(C)c1cc(CN2CCN(CCC#N)CC2)cc(C(C)(C)C)c1O 13.8%
